In ChEMBL document CHEMBL3351743, “Chemopreventive effects of (-)-hinokinin against 1,2-dimethylhydrazine-induced genotoxicity and preneoplastic lesions in rat colon” (J Nat Prod, 2014):
The source made the active and inactive calls. No cut-off for these calls is given here.

Experiments:
[1] = system: Rattus norvegicus; test: Antigenotoxic activity in Wistar rat peripheral blood assessed as reduction in DMH-induced increase in nucleoids at 20 mg/kg, po administered daily for 7 days; assay type: functional; parameters: scale not given: the % may be the effect or the level left
Method in brief: (§1)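 Male Wistar rats, six per group. Compound in water/Tween 80 (97:3) given by daily gavage for 7 days. DMH 40 mg/kg sc given 4 h before sampling on day 7. Cells used only at ≥80% viability. Scoring: 100 nucleoids per animal visually classed 0–3 by tail length relative to head diameter. % reduction = (DMH − treated)/(DMH − negative control) × 100, based on damaged cells.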

[2] = system: Rattus norvegicus; test: Antigenotoxic activity in Wistar rat peripheral blood assessed as reduction in DMH-induced increase in nucleoids at 40 mg/kg, po administered daily for 7 days; assay type: functional; parameters: scale not given: the % may be the effect or the level left; method in brief: as §1
[3] = system: Rattus norvegicus; test: Toxicity in Wistar rat assessed as body weight gain at 40 mg/kg, po administered five times per week for 4 weeks; assay type: organism-based; parameters: dose 40 mg/kg, route oral; conditions: in vivo, 672 h
Method in brief: (§2)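 Male Wistar rats, six per group, dosed by gavage in water/Tween 80 (97:3) five times weekly for 4 weeks, with or without DMH (four sc injections of 40 mg/kg in the first 2 weeks). Body weight and water intake recorded daily; mean ± SD.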

[4] = system: Rattus norvegicus; test: Antigenotoxic activity in Wistar rat peripheral blood assessed as reduction in DMH-induced increase in nucleoids at 10 mg/kg, po administered daily for 7 days; assay type: functional; parameters: scale not given: the % may be the effect or the level left; method in brief: as §1
[5] = system: Rattus norvegicus; test: Toxicity in Wistar rat assessed as body weight gain at 10 to 40 mg/kg, po administered daily for 7 days; assay type: organism-based; parameters: dose 10-40 mg/kg, route oral; conditions: in vivo, 168 h
Method in brief: (§3)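 Male Wistar rats, six per group, compound dosed by gavage in water/Tween 80 (97:3) daily for 7 days, with or without DMH 40 mg/kg sc. Body weight and water intake recorded daily; mean ± SD.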

[6] = system: Rattus norvegicus; test: Toxicity in Wistar rat assessed as change in water intake at 10 to 40 mg/kg, po administered daily for 7 days; assay type: organism-based; parameters: dose 10-40 mg/kg, route oral; conditions: in vivo, 168 h; method in brief: as §3
[7] = system: Rattus norvegicus; test: Anticarcinogenic activity in Wistar rat colon assessed as reduction in frequency of DMH-induced aberrant crypt foci in proximal segment at 10 to 40 mg/kg, po administered five times per week for 4 weeks; assay type: functional, organism-based
Method in brief: (§4)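 Male Wistar rats (~120 g, 4−5 weeks old, 1 week acclimation), six per group. Compound in water/Tween 80 (97:3) given by gavage five times weekly for 4 weeks. DMH dissolved in EDTA solution, 160 mg/kg total given as four sc injections of 40 mg/kg, twice weekly over the first 2 weeks. Colons formalin-fixed 24 h, stained with 0.02% methylene blue; 50 fields per segment at 100×; ACF counted, mean ± SD, ANOVA/Tukey.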

[8] = system: Rattus norvegicus; test: Anticarcinogenic activity in Wistar rat colon assessed as reduction in frequency of DMH-induced aberrant crypt foci in middle segment at 10 to 40 mg/kg, po administered five times per week for 4 weeks; assay type: functional, organism-based; method in brief: as §4
[9] = system: Rattus norvegicus; test: Anticarcinogenic activity in Wistar rat colon assessed as reduction in frequency of DMH-induced aberrant crypt foci in distal segment at 10 to 40 mg/kg, po administered five times per week for 4 weeks; assay type: functional, organism-based; method in brief: as §4
[10] = system: Rattus norvegicus; test: Toxicity in Wistar rat assessed as change in water intake at 40 mg/kg, po administered five times per week for 4 weeks; assay type: organism-based; parameters: dose 40 mg/kg, route oral; conditions: in vivo, 672 h; method in brief: as §2

Compound: O=C1OC[C@H](Cc2ccc3c(c2)OCO3)[C@H]1Cc1ccc2c(c1)OCO2 [HINOKININ]
- Activity [1]: 50.4%
- Activity [2]: 54.7%
- Activity [3]: Non-toxic
- Activity [4]: 43.2%
- Activity [5]: Non-toxic
- Activity [6]: Non-toxic
- Activity [7]: inactive
- Activity [8]: Active
- Activity [9]: Active
- Activity [10]: Non-toxic
